Assay results taken from ChEMBL document CHEMBL1124360, “Dihydropyrimidines: novel calcium antagonists with potent and long-lasting vasodilative and antihypertensive activity” (J Med Chem, 1989).

How the values were obtained:
[1] = test system: Canis familiaris; assay: (§1) Time to peak response on lowering of vascular resistance, in dogs when administered intravenously; format: organism-based, Canis lupus familiaris; conditions: dog, in vivo, iv
[2] = test system: Canis familiaris; assay: Effective dose that lowers vascular resistance by, 30% in dogs when administered intravenously; format: functional; conditions: Canis lupus familiaris, iv
Summary of the method: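 Mongrel dogs (7-15 kg, either sex) are anesthetized with thiopental 30 mg/kg iv or ip, then urethane 400 mg/kg plus α-chloralose 60 mg/kg iv, and ventilated. Left vertebral flow is measured by electromagnetic probe and femoral arterial pressure is recorded. Resistance is pressure divided by flow. Compounds in ethanol are given iv at 0.05 mL/kg in cumulative rising doses; the dose cutting resistance 30% is taken (N = 3).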

[3] = species on record: Canis familiaris; assay: Dose at which compound induce atrioventricular block in dogs; AV means atrioventricular; range is 1000-3000; format: functional, Canis lupus familiaris
Summary of the method: (§2)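 Anesthetized open-chest dogs; atrium paced with square-wave pulses of 1.5-2.5 V, 2 ms, at 2.5 Hz. AV conduction time is the interval between atrial and ventricular electrograms. Compounds are dissolved in 100% DMSO and injected iv into the femoral vein at 0.05 mL/kg. Reported as the dose prolonging AVCT by 30% (mean ± SE, N = 4-5) or the dose inducing AV block.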

[4] = species on record: Canis familiaris; assay: Effective dose against atrioventricular conduction in dogs at which they prolong atrioventricular conduction time by 30%; format: functional; conditions: Canis lupus familiaris; summary of the method: as §2
[5] = target: T1, Voltage-gated L-type calcium channel (Rattus norvegicus, UniProt P22002+Q02485+P27732); assay: Inhibition of [3H]- Nitrendipine binding to L-type calcium channels of rat cerebral cortex; format: tissue-based
Summary of the method: (§3)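 Rat cerebral cortex is homogenized in ice-cold 50 mM Tris-HCl pH 7.7 and washed by repeated 40000g spins. Homogenate is incubated with 0.2 nM [³H]nitrendipine and drug for 1 h at 25 °C, then vacuum-filtered on glass-fiber filters and counted by liquid scintillation. Nonspecific binding is defined with 1 μM unlabeled nitrendipine.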

[6] = target: T1, Voltage-gated L-type calcium channel; assay: Inhibition of [3H]nitrendipine binding to L-type calcium channels of rat cerebral cortex; format: tissue-based; summary of the method: as §3
[7] = test system: Canis familiaris; assay: as §1; format: ADME, organism-based, Canis lupus familiaris; conditions: dog, in vivo, iv
[8] = species on record: Canis familiaris; assay: Dose at which compound induce atrioventricular block in dogs; range is 100-3000; format: functional, Canis lupus familiaris; summary of the method: as §2
[9] = species on record: Canis familiaris; assay: Dose at which compound induce atrioventricular block in dogs; range is 100-300; format: functional, Canis lupus familiaris; summary of the method: as §2

Compound `CC1=NC(C)=C(C(=O)OC(C)C)C(c2ccccc2[N+](=O)[O-])N1C(=O)OCCN(CCc1ccccc1)Cc1ccccc1` (configuration not stated) has a Tp [1] of 2.7 min and an ED30 [2] of 1.2 µg/kg.

With `CCCCCCCOC(=O)C1=C(C)N=C(C)N(C(=O)OCCCCCCC)C1c1ccccc1[N+](=O)[O-]` (configuration not stated) the ED30 [2] was 180 µg/kg.

Work on `CC1=NC(C)=C(C(=O)OCC2CC2)C(c2ccccc2[N+](=O)[O-])N1C(=O)OCCN(CCCc1ccccc1)Cc1ccccc1` (configuration not stated) yielded a Tp [1] of 4.8 min, an AV block [3] of 1000 µg/kg and an ED30 [2] of 4.3 µg/kg. It also gave an ED30 [4] of 843 µg/kg.

`CCCCCCCOC(=O)C1=C(C)N=C(C)N(C(=O)OCCN(Cc2ccccc2)Cc2ccccc2)C1c1ccccc1[N+](=O)[O-]` (configuration not stated) gave an ED30 [2] of over 30 µg/kg.

For `CCOC(=O)C1=C(C)NC(=O)N(C(=O)OCCN(C)Cc2ccccc2)C1c1cccc(Cl)c1` (configuration not stated), the ED30 [2] was 43 µg/kg.

Compound `CCOC(=O)N1C(C)=NC(C)=C(C(=O)OCCN(C)Cc2ccccc2)C1c1ccccc1[N+](=O)[O-]` (configuration not stated) has an ED30 [2] of 13 µg/kg.

Work on `CCOC(=O)C1=C(Cl)N=C(C)N(C(=O)OCCN(Cc2ccccc2)Cc2ccc3ccccc3c2)C1c1ccccc1[N+](=O)[O-]` (configuration not stated) yielded a Tp [1] of 5.2 min and an ED30 [2] of 10 µg/kg.

Work on `CCOC(=O)C1=C(C)N=C(C)N(C(=O)OCC)C1c1ccccc1[N+](=O)[O-]` (configuration not stated) yielded an ED30 [2] of 3 µg/kg.

`CCCCCCCOC(=O)N1C(=O)NC(C)=C(C(=O)OCC2CC2)C1c1ccccc1[N+](=O)[O-]` (configuration not stated) showed a Tp [1] of 1.9 min and an ED30 [2] of 2.3 µg/kg.

`CO/C(O)=C1/C(C)=NC(C)=C(C(=O)OCCN2CCN(C(c3ccccc3)c3ccccc3)CC2)C1c1cccc([N+](=O)[O-])c1` (configuration not stated) was tested, and the IC50 [5] was 8.68 nM.

`CC1=NC(C)=C(C(=O)OCC2CC2)C(c2ccccc2[N+](=O)[O-])N1C(=O)OCCN(C)Cc1ccccc1` (configuration not stated) was tested, and the ED30 [2] was 0.5 µg/kg.

`CCOC(=O)C1=C(C)N=C(C)N(C(=O)OCCN(C)Cc2ccccc2)C1c1ccccc1[N+](=O)[O-]` (configuration not stated) was tested, and the ED30 [2] was 0.75 µg/kg.

`CSC1=NC(C)=C(C(=O)OC(C)C)C(c2ccccc2[N+](=O)[O-])N1C(=O)OCCN(Cc1ccccc1)Cc1ccc2ccccc2c1` (configuration not stated) gave an ED30 [2] of over 100 µg/kg.

For `CC1=NC(C)=C(C(=O)OCC2CC2)C(c2ccccc2[N+](=O)[O-])N1C(=O)OCCN(C/C=C/c1ccccc1)Cc1ccccc1` (configuration not stated), the Tp [1] was 5.6 min and the ED30 [2] was 3.9 µg/kg.

`CC1=C(C(=O)OC(C)C)C(c2ccccc2[N+](=O)[O-])N(C(=O)OCCN(Cc2ccccc2)Cc2ccccc2)C(C(F)(F)F)=N1` (configuration not stated) gave an ED30 [2] of 6.8 µg/kg.

For `COC(=O)C1=C(C)NC(C)=C(C(=O)OCCN(C)Cc2ccccc2)C1c1cccc([N+](=O)[O-])c1` (configuration not stated) [NICARDIPINE], the ED30 [2] was 3 µg/kg, the ED30 [4] was 175 µg/kg and the IC50 [6] was 2.66 nM. It also gave a Tp [7] of 1.2 min and an AV block [8] of 100 µg/kg.

`CCCCCCCOC(=O)N1C(=O)NC(C)=C(C(=O)OCC2CC2)C1c1cccc([N+](=O)[O-])c1` (configuration not stated) showed an ED30 [2] of 3 µg/kg.

Work on `COC(=O)C1=C(C)NC(C)=C(C(=O)OC)C1c1ccccc1[N+](=O)[O-]` [NIFEDIPINE] yielded an ED30 [2] of 0.5 µg/kg and a Tp [7] of 0.7 min.

Work on `CCOC(=O)C1=C(COCCN(Cc2ccccc2)Cc2ccc(Cl)c(Cl)c2)N=C(C)N(C(=O)OC)C1c1ccccc1[N+](=O)[O-].Cl` (configuration not stated) yielded an ED30 [2] of over 100 µg/kg.

With `CCCCCCCOC(=O)N1C(C)=NC(C)=C(C(=O)OCC)C1c1ccccc1[N+](=O)[O-]` (configuration not stated) the ED30 [2] was 3.2 µg/kg.

With `CC1=NC(C)=C(C(=O)OC(C)C)C(c2ccccc2[N+](=O)[O-])N1C(=O)OCCN(Cc1ccccc1)Cc1ccc(Cl)c(Cl)c1` (configuration not stated) the AV block [3] was 1000 µg/kg, the ED30 [2] was 2.1 µg/kg and the IC50 [5] was 2.05 nM. It also gave an ED30 [4] of 596 µg/kg and a Tp [7] of 10.8 min.

`CCOC(=O)C1=C(C)NC(=O)N(C(=O)OCC(c2ccccc2)c2ccccc2)C1c1cccc([N+](=O)[O-])c1` (configuration not stated) gave an ED30 [2] of 10.6 µg/kg.

With `CCOC(=O)C1=C(C)NC(C)=C(C(=O)OC)C1c1cccc([N+](=O)[O-])c1` (configuration not stated) [NITRENDIPINE] the Tp [1] was 1 min and the ED30 [2] was 1.2 µg/kg.

For `CC1=C(C(=O)OC(C)C)C(c2ccccc2[N+](=O)[O-])N(C(=O)OCCN(Cc2ccccc2)Cc2ccc3ccccc3c2)C(C(C)C)=N1` (configuration not stated), the ED30 [2] was over 100 µg/kg.

`CC1=C(C(=O)OC(C)C)C(c2ccccc2[N+](=O)[O-])N(C(=O)OCCN(Cc2ccccc2)Cc2ccc3ccccc3c2)C(N(C)C)=N1` (configuration not stated) showed an ED30 [2] of over 100 µg/kg.

`CCCCOC(=O)C1=C(C)N=C(C)N(C(=O)OCCN(Cc2ccccc2)Cc2ccccc2)C1c1ccccc1[N+](=O)[O-]` (configuration not stated) gave a Tp [1] of 4.7 min and an ED30 [2] of 6.8 µg/kg.

`CCC1N=C(C)/C(=C(/O)OC(C)C)C(c2ccccc2[N+](=O)[O-])N1C(=O)OCN(Cc1ccccc1)Cc1ccc2ccccc2c1` (configuration not stated) was tested, and the Tp [1] was 7.2 min and the ED30 [2] was 13.5 µg/kg.

`CCC1N=C(C)/C(=C(/O)OC(C)C)C(c2ccccc2[N+](=O)[O-])N1C(=O)OCN(Cc1ccccc1)Cc1ccc(Cl)c(Cl)c1` (configuration not stated) was tested, and the Tp [1] was 5.5 min and the ED30 [2] was 19.5 µg/kg.

With `CCC1=NC(C)=C(C(=O)OC(C)C)C(c2ccccc2[N+](=O)[O-])N1C(=O)OCCN(Cc1ccccc1)Cc1ccc2ccccc2c1` (configuration not stated) the ED30 [2] was 27 µg/kg.

`CCOC(=O)C1=C(C)N=C(C)N(C(=O)OCC)C1c1ccccc1Cl` (configuration not stated) gave an ED30 [2] of 5 µg/kg.

Compound `CC1=C(C(=O)OCC2CC2)C(c2cccc([N+](=O)[O-])c2)N(C(=O)OCCN(C)Cc2ccccc2)C(=O)N1` (configuration not stated) has an ED30 [2] of 13 µg/kg.

With `CC1=C(C(=O)OC(C)C)C(c2ccccc2[N+](=O)[O-])N(C(=O)OCCN(Cc2ccccc2)Cc2ccc3ccccc3c2)C=N1` (configuration not stated) the ED30 [2] was over 100 µg/kg.

`CC1=C(C(=O)OC(C)C)C(c2ccccc2[N+](=O)[O-])N(C(=O)OCCN(Cc2ccccc2)Cc2ccc3ccccc3c2)C(=O)N1` (configuration not stated) gave a Tp [1] of 7.8 min and an ED30 [2] of 10 µg/kg.

In the case of `CCCCCCCOC(=O)N1C(C)=NC(C)=C(C(=O)OCC2CC2)C1c1ccccc1[N+](=O)[O-]` (configuration not stated), the ED30 [2] is reported as 5.6 µg/kg.

With `CC1=NC(C)=C(C(=O)OC(C)C)C(c2ccccc2[N+](=O)[O-])N1C(=O)OCCN(Cc1ccccc1)Cc1ccc2ccccc2c1` (configuration not stated) the AV block [3] was 1000 µg/kg, the ED30 [2] was 1.8 µg/kg and the IC50 [5] was 7.08 nM. For the same compound, the ED30 [4] was 762 µg/kg and the Tp [7] was 7.9 min.

Work on `CCOC(=O)N1C(CC)=NC(C)=C(C(=O)OC(C)C)C1c1ccccc1[N+](=O)[O-]` (configuration not stated) yielded an ED30 [2] of 8 µg/kg.

Work on `CCCCCCCOC(=O)C1=C(C)N=C(C)N(C(=O)OCC)C1c1ccccc1[N+](=O)[O-]` (configuration not stated) yielded an ED30 [2] of 23 µg/kg.

`COC(=O)C1=C(C#N)NC(C)=C(C(=O)OC(C)C)C1c1cccc([N+](=O)[O-])c1` (configuration not stated) [NILVADIPINE] was tested, and the AV block [9] was 100 µg/kg, the ED30 [4] was 34 µg/kg and the IC50 [6] was 1.04 nM.

With `CCOC(=O)N1C(C(F)(F)F)=NC(C)=C(C(=O)OC(C)C)C1c1ccccc1[N+](=O)[O-]` (configuration not stated) the ED30 [2] was 8.3 µg/kg.

`CCOC(=O)C1=C(C)N=C(C)N(C(=O)OCC)C1c1ccccc1Br` (configuration not stated) showed an ED30 [2] of 5 µg/kg.

In the case of `CCOC(=O)C1=C(C)N=C(C)N(C(=O)OCC)C1c1cccc([N+](=O)[O-])c1` (configuration not stated), the ED30 [2] is reported as 10 µg/kg.

`CC1=NC(C)=C(C(=O)OC(C)C)C(c2ccccc2[N+](=O)[O-])N1C(=O)OCCN(Cc1ccccc1)Cc1ccccc1` (configuration not stated) was tested, and the Tp [1] was 2.6 min and the ED30 [2] was 2.8 µg/kg.

`CC1=NC(C)=C(C(=O)OC(C)C)C(c2ccccc2[N+](=O)[O-])N1C(=O)OCCN(Cc1ccccc1)c1ccccc1` (configuration not stated) gave a Tp [1] of 1.9 min and an ED30 [2] of 0.74 µg/kg.
